Legend:
T.b. brucei = assay: Trypanosoma brucei assay; type: cell-based; settings: 48 h, read-out: Antitrypanosomal IC50
How it was run: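 In vitro T. b. brucei cultures in 96-well plates were exposed to the test agent for 48 h; the extract was screened at 25 µg/mL unless otherwise stated. Surviving parasites were counted by adding a resazurin reagent and reading resorufin fluorescence (Ex 560/Em 590). Pentamidine reference; triplicate wells; IC50 from dose-response data.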

Cytotoxicity assay = type: cell-based; settings: human, HeLa cells
How it was run: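 HeLa cells grown in DMEM with 5 mM L-glutamine, 10% FBS and penicillin/streptomycin/fungizone, then exposed to the test agent for 24 h in 96-well plates. A resazurin reagent was added and the resorufin formed by surviving cells was read by fluorescence (Ex 560/Em 590). Triplicate wells; emetine as positive control.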

Trypanosoma brucei = settings: cited from earlier work
falcipain-2 = settings: read-out: IC50 against falcipain-2; cited from earlier work
P. falciparum W2 = settings: read-out: IC50 against P. falciparum W2; cultured malaria parasites; cited from earlier work
[1] = DPPH radical scavenging assay; settings: 37 °C, 30 min, 517 nm, n = 3
How it was run: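 Ethanolic DPPH (300 µM before mixing) was combined with test solution (0.5 mg/mL before mixing) and held at 37 °C for 30 min, then read at 517 nm. % radical scavenging was taken relative to a DMSO control. IC50 is the concentration removing 50% of the initial DPPH, fitted by kinetics software. N-acetyl-L-cysteine standard; 3 replicates.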

HIV-1 IN = settings: by chelating the active site Mg2+ cofactor; cited from earlier work

Question: With `N=C(N)c1ccc(OCCCCCOc2ccc(C(=N)N)cc2)cc1` [pentamidine] as the compound, how does the IC50 (T.b. brucei) read?
Answer: The IC50 was 0.782 ± 0.006 nM.

Question: For `CC[C@H]1CN2CCc3cc(OC)c(OC)cc3[C@@H]2C[C@@H]1C[C@H]1NCCc2cc(OC)c(OC)cc21` [emetine], which IC50 at 24 h (Cytotoxicity assay) is on record?
Answer: Its IC50 at 24 h is 45 ± 10 nM.

Question: With epigallocatechin-3-gallate as the compound, how does the “activity against Trypanosoma brucei” value (Trypanosoma brucei) read?
Answer: Its value is “active against Trypanosoma brucei”.

Question: For `COC(=O)c1c(O)ccc(O)c1O` [2,3,6-trihydroxy methyl benzoate], which IC50 (falcipain-2) is on record?
Answer: Its IC50 is 6.09 ± 0.87 µM.

Question: And the IC50 (P. falciparum W2)?
Answer: Its IC50 is 13 ± 1.63 µM.

Question: Which results are given for `O=C(O)c1c(O)ccc(O)c1O` [2,3,6-trihydroxy benzoic acid]?
Answer: IC50 (falcipain-2): 35.4 ± 22.4 µM; IC50 (P. falciparum W2): 16.5 ± 0.47 µM

Question: Which “Antioxidant IC50” value [1] does the source give for `CC(=O)N[C@@H](CS)C(=O)O` [N-acetyl-L-cysteine] here?
Answer: Its value is 0.0141 ± 0.0001 mg/mL.

Question: Which “HIV-1 IN inhibition” value (HIV-1 IN) does the source give for `COC(=O)c1cc(O)c(O)c(O)c1` [methyl gallate, Methyl gallate] here?
Answer: Its value is “inhibits HIV-1 IN”.

— PMC11303703 (Scientific Reports, 2024)
